Activity calls are given as the source filed them. No cut-off for these calls is given here.
Assays:
[1] = tested on: Escherichia coli; assay: Potentiation of colistin-induced antibacterial activity against Escherichia coli YD626 harbouring mcr-1 gene assessed as reduction in colistin MIC at 15 uM incubated for 16 hrs by broth microdilution method; type: functional, organism-based
Outline: (§1)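 For the dose-response, colistin MIC was measured against mcr-1 plasmid-bearing E. coli, K. pneumoniae and A. baumannii while the adjuvant concentration was lowered stepwise (30, 15 μM, down to 5 μM). The aim was to find where the MIC rose above the 2 μg/mL CLSI susceptibility breakpoint.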

[2] = Cytotoxicity against mouse 4T1 cells assessed as reduction in cell viability incubated for 18 hrs by MTT assay; type: cell-based
Outline: (§2)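 4T1 mouse mammary tumor cells exposed to compound for 18 h, alone or together with colistin at 1 μg/mL. Medium then aspirated and replaced with 0.5 mg/mL MTT in culture medium for colorimetric viability read-out. CT50 taken as the concentration giving 50% cell viability.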

[3] = tested on: Acinetobacter baumannii; assay: Potentiation of colistin-induced antibacterial activity against Acinetobacter baumannii 4106 assessed as reduction in colistin MIC at 15 uM incubated for 16 hrs by broth microdilution method (reference value: 1024 ug/ml); type: functional; conditions: Acinetobacter baumannii, 4106, 16 h
[4] = tested on: Klebsiella pneumoniae; assay: Potentiation of colistin-induced antibacterial activity against Klebsiella pneumoniae C3 assessed as reduction in colistin MIC at 10 uM incubated for 16 hrs by broth microdilution method (reference value: 512 ug/ml); type: functional; conditions: C3, 16 h
[5] = tested on: Klebsiella pneumoniae; assay: Potentiation of colistin-induced antibacterial activity against Klebsiella pneumoniae B9 assessed as reduction in colistin MIC at 10 uM incubated for 16 hrs by broth microdilution method (reference value: 512 ug/ml); type: functional; conditions: B9, 16 h
Outline: (§3)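 Colistin MIC was measured against chromosomally colistin-resistant strains (K. pneumoniae B9, C3; A. baumannii 4106, among four strains) with adjuvant at fixed levels from 20 μM down to 7.5 μM. Fold reduction was reported against colistin alone, with the CLSI breakpoint taken as ≤2 μg/mL.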

[6] = tested on: Acinetobacter baumannii; assay: Potentiation of colistin-induced antibacterial activity against Acinetobacter baumannii 4106 assessed as reduction in colistin MIC at 10 uM incubated for 16 hrs by broth microdilution method (reference value: 1024 ug/ml); type: functional; conditions: Acinetobacter baumannii, 4106, 16 h
[7] = tested on: Klebsiella pneumoniae; assay: Potentiation of colistin-induced antibacterial activity against Klebsiella pneumoniae 2210291 assessed as colistin MIC at 50 uM incubated for 16 hrs by broth microdilution method (reference value: 1 ug/ml); type: functional; conditions: Klebsiella pneumoniae, 2210291, 16 h
[8] = tested on: Escherichia coli; assay: Potentiation of colistin-induced antibacterial activity against Escherichia coli YD626 harbouring mcr-1 gene assessed as colistin MIC at 50 uM incubated for 16 hrs by broth microdilution method (reference value: 8 ug/ml); type: functional; conditions: YD626, 16 h
[9] = tested on: Acinetobacter baumannii; assay: Potentiation of colistin-induced antibacterial activity against Acinetobacter baumannii 3941 assessed as reduction in colistin MIC at 15 uM incubated for 16 hrs by broth microdilution method (reference value: 512 ug/ml); type: functional; conditions: Acinetobacter baumannii, 3941, 16 h
[10] = tested on: Klebsiella pneumoniae; assay: Potentiation of colistin-induced antibacterial activity against Klebsiella pneumoniae C3 assessed as reduction in colistin MIC at 20 uM incubated for 16 hrs by broth microdilution method (reference value: 512 ug/ml); type: functional; conditions: C3, 16 h; outline: as §3
[11] = tested on: Acinetobacter baumannii; assay: Potentiation of colistin-induced antibacterial activity against Acinetobacter baumannii 17978 harbouring mcr-1 gene assessed as reduction in colistin MIC at 15 uM incubated for 16 hrs by broth microdilution method; type: functional, organism-based; outline: as §1
[12] = tested on: Klebsiella pneumoniae; assay: Potentiation of colistin-induced antibacterial activity against Klebsiella pneumoniae B9 assessed as reduction in colistin MIC at 7.5 uM incubated for 16 hrs by broth microdilution method (reference value: 512 ug/ml); type: functional; conditions: B9, 16 h
[13] = tested on: Acinetobacter baumannii; assay: Potentiation of colistin-induced antibacterial activity against Acinetobacter baumannii 3941 assessed as reduction in colistin MIC at 10 uM incubated for 16 hrs by broth microdilution method (reference value: 512 ug/ml); type: functional; conditions: Acinetobacter baumannii, 3941, 16 h
[14] = tested on: Acinetobacter baumannii; assay: Potentiation of colistin-induced antibacterial activity against Acinetobacter baumannii 17978 assessed as colistin MIC at 50 uM incubated for 16 hrs by broth microdilution method (reference value: 2 ug/ml); type: functional; conditions: Acinetobacter baumannii, 17978, 16 h
[15] = tested on: Acinetobacter baumannii; assay: Potentiation of colistin-induced antibacterial activity against Acinetobacter baumannii 17978 harbouring mcr-1 gene assessed as colistin MIC at 50 uM incubated for 16 hrs by broth microdilution method (reference value: 16 ug/ml); type: functional; conditions: Acinetobacter baumannii, 17978, 16 h
[16] = tested on: Klebsiella pneumoniae; assay: Potentiation of colistin-induced antibacterial activity against Klebsiella pneumoniae B9 assessed as reduction in colistin MIC at 20 uM incubated for 16 hrs by broth microdilution method (reference value: 512 ug/ml); type: functional; conditions: B9, 16 h
[17] = tested on: Klebsiella pneumoniae; assay: Potentiation of colistin-induced antibacterial activity against Klebsiella pneumoniae B9 assessed as reduction in colistin MIC at 5 uM incubated for 16 hrs by broth microdilution method (reference value: 512 ug/ml); type: functional; conditions: B9, 16 h
[18] = tested on: Acinetobacter baumannii; assay: Potentiation of colistin-induced antibacterial activity against Acinetobacter baumannii 4106 assessed as reduction in colistin MIC at 20 uM incubated for 16 hrs by broth microdilution method (reference value: 1024 ug/ml); type: functional; conditions: Acinetobacter baumannii, 4106, 16 h
[19] = Cytotoxicity against mouse 4T1 cells assessed as reduction in cell viability in presence of 1 ug/ml colistin incubated for 18 hrs by MTT assay; type: cell-based; outline: as §2
[20] = tested on: Escherichia coli; assay: Potentiation of colistin-induced antibacterial activity against Escherichia coli YD626 assessed as colistin MIC at 50 uM incubated for 16 hrs by broth microdilution method (reference value: 1 ug/ml); type: functional; conditions: YD626, 16 h
[21] = tested on: Klebsiella pneumoniae; assay: Potentiation of colistin-induced antibacterial activity against Klebsiella pneumoniae B9 assessed as reduction in colistin MIC at 15 uM incubated for 16 hrs by broth microdilution method (reference value: 512 ug/ml); type: functional; conditions: B9, 16 h
[22] = tested on: Klebsiella pneumoniae; assay: Potentiation of colistin-induced antibacterial activity against Klebsiella pneumoniae 2210291 harbouring mcr-1 gene assessed as colistin MIC at 50 uM incubated for 16 hrs by broth microdilution method (reference value: 16 ug/ml); type: functional; conditions: Klebsiella pneumoniae, 2210291, 16 h
[23] = tested on: Klebsiella pneumoniae; assay: Potentiation of colistin-induced antibacterial activity against Klebsiella pneumoniae 2210291 harbouring mcr-1 gene assessed as reduction in colistin MIC at 15 uM incubated for 16 hrs by broth microdilution method; type: functional, organism-based; outline: as §1
[24] = tested on: Acinetobacter baumannii; assay: Potentiation of colistin-induced antibacterial activity against Acinetobacter baumannii 3941 assessed as reduction in colistin MIC at 20 uM incubated for 16 hrs by broth microdilution method (reference value: 512 ug/ml); type: functional; conditions: Acinetobacter baumannii, 3941, 16 h
[25] = tested on: Klebsiella pneumoniae; assay: Potentiation of colistin-induced antibacterial activity against Klebsiella pneumoniae C3 assessed as reduction in colistin MIC at 15 uM incubated for 16 hrs by broth microdilution method (reference value: 512 ug/ml); type: functional; conditions: C3, 16 h
[26] = tested on: Klebsiella pneumoniae; assay: Potentiation of colistin-induced antibacterial activity against Klebsiella pneumoniae 2210291 harbouring mcr-1 gene assessed as reduction in colistin MIC at 15 uM incubated for 16 hrs by broth microdilution method (reference value: 16 ug/ml); type: functional; conditions: Klebsiella pneumoniae, 2210291, 16 h; outline: as §1
[27] = tested on: Acinetobacter baumannii; assay: Potentiation of colistin-induced antibacterial activity against Acinetobacter baumannii 17978 harbouring mcr-1 gene assessed as reduction in colistin MIC at 15 uM incubated for 16 hrs by broth microdilution method (reference value: 16 ug/ml); type: functional; conditions: Acinetobacter baumannii, 17978, 16 h; outline: as §1
[28] = tested on: Escherichia coli; assay: Potentiation of colistin-induced antibacterial activity against Escherichia coli YD626 harbouring mcr-1 gene assessed as reduction in colistin MIC at 15 uM incubated for 16 hrs by broth microdilution method (reference value: 8 ug/ml); type: functional; conditions: YD626, 16 h; outline: as §1
[29] = Hemolytic activity in sheep RBC at 200 uM incubated for 1 hr by UV spectrophotometry; type: ADME, cell-based, Ovis aries, Erythrocyte; conditions: sheep red blood cells (erythrocytes), read-out: Activity
Outline: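 Red blood cells exposed to compound at 200 μM, with percent cell lysis recorded.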

[30] = tested on: Acinetobacter baumannii; assay: Antivirulence activity in Acinetobacter baumannii 4106 infected Galleria mellonella larvae model assessed as survival rate at 100 mg/kg measured at 24 hrs interval over 4 days; type: functional
Outline: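 A. baumannii 4106 was given to Galleria mellonella larvae at 6 × 10^5 CFU, the lethal inoculum found by dose escalation. Larvae were treated with colistin 50 mg/kg, adjuvant 50 mg/kg, colistin plus adjuvant (50 mg/kg each), or tigecycline 100 mg/kg as positive control. Survival was scored out to day 4.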

| Compound | MIC [3] | MIC [4] | MIC [5] | MIC [6] | MIC [7] | MIC [8] | MIC [9] | MIC [10] | MIC [12] | MIC [13] | MIC [14] | MIC [15] | MIC [16] | MIC [17] | MIC [18] | MIC [20] | MIC [21] | MIC [22] | MIC [24] | MIC [25] | further results |
| --- | --- | --- | --- | --- | --- | --- | --- | --- | --- | --- | --- | --- | --- | --- | --- | --- | --- | --- | --- | --- | --- |
| O=C(NCCc1c[nH]c2ccccc12)Nc1cc(Br)cc(Br)c1 | 4 µg/mL | 8 µg/mL | 1 µg/mL | 8 µg/mL | 0.5 µg/mL | 2 µg/mL | 8 µg/mL | 2 µg/mL | 4 µg/mL | 16 µg/mL | 0.5 µg/mL | 1 µg/mL | ≤ 0.25 µg/mL | 32 µg/mL | 4 µg/mL | 0.25 µg/mL | 0.5 µg/mL | 1 µg/mL | 8 µg/mL | 4 µg/mL | Activity [1]: Active; CC50 at 18 h [2]: 86.2 µM; Activity [11]: Active; CC50 at 18 h [19]: 64.2 µM; Activity [23]: Active |
| O=C(NCCc1c[nH]c2ccc(Br)cc12)Nc1ccc(Cl)c(Cl)c1 | 2 µg/mL | 4 µg/mL | 1 µg/mL | 4 µg/mL | 0.5 µg/mL | 0.5 µg/mL | 4 µg/mL | 1 µg/mL | 2 µg/mL | 8 µg/mL | 0.5 µg/mL | 1 µg/mL | ≤ 0.25 µg/mL | 8 µg/mL | 2 µg/mL | 0.25 µg/mL | 0.5 µg/mL | 0.5 µg/mL | 2 µg/mL | 2 µg/mL | MIC [26]: 1 µg/mL; MIC [27]: 1 µg/mL; MIC [28]: 1 µg/mL |
| CCCCc1ccc(NC(=O)NCCc2c[nH]c3ccc(Br)cc23)cc1 | – | – | – | – | 0.5 µg/mL | 8 µg/mL | – | – | – | – | 2 µg/mL | 16 µg/mL | – | – | – | 1 µg/mL | – | 16 µg/mL | – | – | hemolysis at 1 h, 200 µM [29]: < 2.5% |
| CN(C)c1cc(NC(=O)CNC(C)(C)C)c(O)c2c1C[C@H]1C[C@H]3[C@H](N(C)C)C(O)=C(C(N)=O)C(=O)[C@@]3(O)C(O)=C1C2=O [TIGECYCLINE] | – | – | – | – | – | – | – | – | – | – | – | – | – | – | – | – | – | – | – | – | Activity [30]: 20% |

Reference: ChEMBL document CHEMBL4304756, “Second-Generation Tryptamine Derivatives Potently Sensitize Colistin Resistant Bacteria to Colistin” (ACS Med Chem Lett, 2019)
